Values after ≈ are worked out from the molar mass of the structure shown.
Assays:
Assay type in all cases: functional
Pseudomonas aeruginosa [1] = experiment: In vitro antibacterial activity against Pseudomonas aeruginosa 12
How it was run: (§1)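 Two-fold agar dilution MIC on Mueller-Hinton agar (pH 7.4), following the Japan Society of Chemotherapy MIC Committee method. Inoculum was about 10⁶ CFU, and growth was read after 20 h at 37 °C. MIC is reported in µg/mL.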

Staphylococcus aureus [2] = experiment: In vitro antibacterial activity against Staphylococcus aureus 209P JC-1; how it was run: as §1
Escherichia coli [3] = experiment: In vitro antibacterial activity against Escherichia coli NIHJ JC-2; how it was run: as §1
[4] = tested on: Staphylococcus epidermidis; experiment: In vitro antibacterial activity against Streptococcus epidermis 8; how it was run: as §1
Mus musculus [5] = species on record: Mus musculus; experiment: Oral efficacy against Pseudomonas aeruginosa 12 on Systemic Infections in Mice
How it was run: (§2)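 Groups of at least 10 male Std-ddY mice (20 ± 2 g) were infected ip, with S. pyogenes A65 at 3×10^7 cells or P. aeruginosa 12 at 4×10^3 cells. Compounds were suspended in 0.2% sodium carboxymethylcellulose and given orally at 0 and 6 h postinfection. The result is reported as ED50 in mg/kg.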

Enterococcus faecalis = experiment: In vitro antibacterial activity against Streptococcus faecalis 2473; how it was run: as §1
Klebsiella pneumoniae = experiment: In vitro antibacterial activity against Klebsiella pneumoniae 13; how it was run: as §1
Serratia marcescens = experiment: In vitro antibacterial activity against Serratia marcescens S-9
How it was run: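 MIC (µg/mL) by 2-fold agar dilution on Mueller-Hinton agar (pH 7.4), following the Japan Society of Chemotherapy MIC Committee method. Inoculum of about 10⁶ CFU. Growth was read after 20 h at 37 °C.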

Moraxella bovis = experiment: In vitro antibacterial activity against glucose nonfermenter Moraxella bovis P-7101; how it was run: as §1
Escherichia coli [6] = experiment: In vitro antibacterial activity against Escherichia coli P-5101; how it was run: as §1
Streptococcus pyogenes = experiment: In vitro antibacterial activity against Streptococcus pyogenes A65; how it was run: as §1
Mus musculus [7] = species on record: Mus musculus; experiment: Oral efficacy against Streptococcus pyogenes A65 on Systemic Infections in Mice; how it was run: as §2
Pseudomonas aeruginosa [8] = experiment: In vitro antibacterial activity against Pseudomonas aeruginosa IFO 3445; how it was run: as §1
Enterobacter cloacae = experiment: In vitro antibacterial activity against Enterobacter cloacae 963
Staphylococcus aureus [9] = experiment: In vitro antibacterial activity against Staphylococcus aureus 50774; how it was run: as §1

Compound	MIC (Pseudomonas aeruginosa [1]) [µg/mL]	MIC (Staphylococcus aureus [2]) [µg/mL]	MIC (Escherichia coli [3]) [µg/mL]	MIC (Enterococcus faecalis) [µg/mL]	MIC (Klebsiella pneumoniae) [µg/mL]	MIC (Serratia marcescens) [µg/mL]	MIC (Moraxella bovis) [µg/mL]	MIC (Escherichia coli [6]) [µg/mL]	MIC (Streptococcus pyogenes) [µg/mL]	MIC (Pseudomonas aeruginosa [8]) [µg/mL]	MIC (Enterobacter cloacae) [µg/mL]	MIC [4] [µg/mL]	ED50 (Mus musculus [5]) [mg/kg]	ED50 (Mus musculus [7]) [mg/kg]	MIC (Staphylococcus aureus [9]) [µg/mL]
CN1CCN(c2c(F)c(NCCO)c3c(=O)c(C(=O)O)cn(C4CC4)c3c2F)CC1	0.78 (≈ 1.85 µM)	0.39 (≈ 0.923 µM)	0.05 (≈ 0.118 µM)												
C[C@@H]1CN(c2c(F)c(N)c3c(=O)c(C(=O)O)cn(C4CC4)c3c2F)CCN1	0.2 (≈ 0.529 µM)	0.05 (≈ 0.132 µM)	0.0125 (≈ 0.033 µM)												
Nc1c(F)c(N2CCNCC2)c(F)c2c1c(=O)c(C(=O)O)cn2C1CC1	0.1 (≈ 0.274 µM)	0.05 (≈ 0.137 µM)	0.0063 (≈ 0.0173 µM)	0.39 (≈ 1.07 µM)	0.025 (≈ 0.0686 µM)	0.05 (≈ 0.137 µM)	0.39 (≈ 1.07 µM)	0.0063 (≈ 0.0173 µM)	0.2 (≈ 0.549 µM)	0.39 (≈ 1.07 µM)	0.0125 (≈ 0.0343 µM)	0.05 (≈ 0.137 µM)	1.56	170	0.05 (≈ 0.137 µM)
CSc1c(F)c(N2CCN(C)CC2)c(F)c2c1c(=O)c(C(=O)O)cn2C1CC1	12.5 (≈ 30.5 µM)	3.13 (≈ 7.64 µM)	0.2 (≈ 0.488 µM)												
O=C(O)c1cn(C2CC2)c2c(F)c(N3CCNCC3)c(F)c(F)c2c1=O	0.39 (≈ 1.06 µM)	0.2 (≈ 0.544 µM)	0.0125 (≈ 0.034 µM)	3.13 (≈ 8.52 µM)	0.05 (≈ 0.136 µM)	0.1 (≈ 0.272 µM)	3.13 (≈ 8.52 µM)	0.0125 (≈ 0.034 µM)	3.13 (≈ 8.52 µM)	0.78 (≈ 2.12 µM)	0.025 (≈ 0.0681 µM)	0.2 (≈ 0.544 µM)	3.87	25	0.39 (≈ 1.06 µM)
CN1CCN(c2c(F)c(-n3cccc3)c3c(=O)c(C(=O)O)cn(C4CC4)c3c2F)CC1	12.5 (≈ 29.2 µM)	3.13 (≈ 7.31 µM)	0.39 (≈ 0.91 µM)												
CN1CCN(c2c(F)cc3c(=O)c(C(=O)O)cn(C4CC4)c3c2F)CC1	0.39 (≈ 1.07 µM)	0.2 (≈ 0.55 µM)	0.025 (≈ 0.0688 µM)	0.78 (≈ 2.15 µM)	0.05 (≈ 0.138 µM)	0.1 (≈ 0.275 µM)	0.78 (≈ 2.15 µM)	0.0125 (≈ 0.0344 µM)	0.39 (≈ 1.07 µM)	0.78 (≈ 2.15 µM)	0.05 (≈ 0.138 µM)	0.1 (≈ 0.275 µM)	2.18	8.84	0.1 (≈ 0.275 µM)
O=C(O)c1cn(C2CC2)c2cc(N3CCNCC3)c(F)cc2c1=O [CIPROFLOXACIN]		0.1 (≈ 0.302 µM)		1.56 (≈ 4.71 µM)	0.025 (≈ 0.0754 µM)	0.05 (≈ 0.151 µM)	3.13 (≈ 9.45 µM)	0.0063 (≈ 0.019 µM)	0.2 (≈ 0.604 µM)	0.2 (≈ 0.604 µM)		0.1 (≈ 0.302 µM)	2.78	23.9	0.2 (≈ 0.604 µM)
O=C(O)c1cn(C2CC2)c2c(F)c(N3CCNCC3)c(F)c(O)c2c1=O	0.39 (≈ 1.07 µM)	0.2 (≈ 0.547 µM)	0.025 (≈ 0.0684 µM)												
C[C@@H]1CN(c2c(F)c(N)c3c(=O)c(C(=O)O)cn(C4CC4)c3c2F)[C@@H](C)CN1	3.13 (≈ 7.98 µM)	0.78 (≈ 1.99 µM)	0.39 (≈ 0.994 µM)												
C[C@@H]1NCCN(c2c(F)c(N)c3c(=O)c(C(=O)O)cn(C4CC4)c3c2F)[C@@H]1C (relative stereo)	0.78 (≈ 1.99 µM)	0.025 (≈ 0.0637 µM)	0.0125 (≈ 0.0319 µM)												
C[C@@H]1CN(c2c(F)c(O)c3c(=O)c(C(=O)O)cn(C4CC4)c3c2F)C[C@H](C)N1	0.78 (≈ 1.98 µM)	0.2 (≈ 0.508 µM)	0.025 (≈ 0.0636 µM)												

The remaining compounds from weak to strong by MIC (Pseudomonas aeruginosa [1]), led by results:

MIC (Pseudomonas aeruginosa [1]) [µg/mL]	MIC (Staphylococcus aureus [2]) [µg/mL]	MIC (Escherichia coli [3]) [µg/mL]	MIC (Enterococcus faecalis) [µg/mL]	MIC (Klebsiella pneumoniae) [µg/mL]	MIC (Serratia marcescens) [µg/mL]	MIC (Moraxella bovis) [µg/mL]	MIC (Escherichia coli [6]) [µg/mL]	MIC (Streptococcus pyogenes) [µg/mL]	MIC (Pseudomonas aeruginosa [8]) [µg/mL]	MIC (Enterobacter cloacae) [µg/mL]	Compound	MIC [4] [µg/mL]	ED50 (Mus musculus [5]) [mg/kg]	ED50 (Mus musculus [7]) [mg/kg]	MIC (Staphylococcus aureus [9]) [µg/mL]
50 (≈ 123 µM)	25 (≈ 61.5 µM)	3.13 (≈ 7.7 µM)									CN1CCN(c2c(F)c(N(C)C)c3c(=O)c(C(=O)O)cn(C4CC4)c3c2F)CC1				
3.13 (≈ 6.68 µM)	0.78 (≈ 1.66 µM)	0.78 (≈ 1.66 µM)									CN1CCN(c2c(F)c(NCc3ccccc3)c3c(=O)c(C(=O)O)cn(C4CC4)c3c2F)CC1				
0.78 (≈ 1.99 µM)	0.05 (≈ 0.127 µM)	0.025 (≈ 0.0637 µM)									CC1(C)CN(c2c(F)c(N)c3c(=O)c(C(=O)O)cn(C4CC4)c3c2F)CCN1				
0.78 (≈ 1.89 µM)	0.2 (≈ 0.486 µM)	0.025 (≈ 0.0607 µM)									C[C@@H]1CN(c2c(F)c(Cl)c3c(=O)c(C(=O)O)cn(C4CC4)c3c2F)C[C@H](C)N1				
0.78 (≈ 1.74 µM)	6.25 (≈ 13.9 µM)	0.05 (≈ 0.111 µM)									CN(C)CCNc1c(F)c(N2CCN(C)CC2)c(F)c2c1c(=O)c(C(=O)O)cn2C1CC1				
0.39 (≈ 1.03 µM)	0.39 (≈ 1.03 µM)	0.1 (≈ 0.265 µM)	1.56 (≈ 4.13 µM)	0.05 (≈ 0.132 µM)	0.2 (≈ 0.53 µM)	0.78 (≈ 2.07 µM)	0.0063 (≈ 0.0167 µM)	0.39 (≈ 1.03 µM)	0.39 (≈ 1.03 µM)	0.05 (≈ 0.132 µM)	C[C@@H]1CN(c2c(F)cc3c(=O)c(C(=O)O)cn(C4CC4)c3c2F)C[C@H](C)N1		1.41	8.64	
0.2 (≈ 0.529 µM)	0.1 (≈ 0.264 µM)	0.0125 (≈ 0.033 µM)	0.78 (≈ 2.06 µM)	0.05 (≈ 0.132 µM)	0.1 (≈ 0.264 µM)	0.39 (≈ 1.03 µM)	0.0125 (≈ 0.033 µM)	0.39 (≈ 1.03 µM)	1.56 (≈ 4.12 µM)	0.025 (≈ 0.0661 µM)	CN1CCN(c2c(F)c(N)c3c(=O)c(C(=O)O)cn(C4CC4)c3c2F)CC1	0.05 (≈ 0.132 µM)	2.18	22.9	0.05 (≈ 0.132 µM)
0.1 (≈ 0.264 µM)	0.025 (≈ 0.0661 µM)	0.0063 (≈ 0.0166 µM)	0.39 (≈ 1.03 µM)	0.0125 (≈ 0.033 µM)	0.05 (≈ 0.132 µM)	0.2 (≈ 0.529 µM)	0.0063 (≈ 0.0166 µM)	0.2 (≈ 0.529 µM)	0.2 (≈ 0.529 µM)	0.0125 (≈ 0.033 µM)	C[C@H]1CN(c2c(F)c(N)c3c(=O)c(C(=O)O)cn(C4CC4)c3c2F)CCN1	0.025 (≈ 0.0661 µM)	0.84	5.06	0.025 (≈ 0.0661 µM)
